According to ChEMBL document CHEMBL4138199, “Microwave-promoted facile access to 4-aminoquinoline-phthalimides: Synthesis and anti-plasmodial evaluation” (Eur J Med Chem, 2018):

Key:
Plasmodium falciparum = assay: Antiplasmodial activity against ring-stage of chloroquine-resistant/mefloquine-sensitive Plasmodium falciparum W2 assessed as parasite growth inhibition after 48 hrs by YOYO-1 dye-based flow cytometric method; type: functional, organism-based; conditions: W2, 48 h
Outline: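 Parasites grown in RPMI-1640 with 10% human serum and synchronized with 5% D-sorbitol. Ring-stage cultures exposed 48 h to graded compound levels (DMSO ≤0.1%), then fixed 48 h in 1% formaldehyde/PBS pH 7.4 at room temperature. Stained with 1 nM YOYO-1 in 0.1% Triton X-100/PBS; parasitemia by flow cytometry. IC50 from non-linear fit of % control parasitemia, duplicate experiments.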

J774 = assay: Cytotoxicity against mouse J774 cells assessed as decrease in cell survival after 24 hrs by fluorimetric method; type: cell-based; conditions: J774, 24 h
Outline: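 J774 murine macrophages grown in DMEM with 10% de-complemented fetal calf serum under 5% CO2. Fluorescence read at 540 nm excitation and 590 nm emission. Percent survival is compound-well fluorescence divided by that of control wells with cells in a DMSO dilution series (1% to 0.03125% v/v).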

[1] = Selectivity index, ratio of IC50 for mouse J774 cells to IC50 for ring-stage of chloroquine-resistant/mefloquine-sensitive Plasmodium falciparum W2; type: toxicity; conditions: read-out: Ratio IC50

| Structure (SMILES) | IC50 (Plasmodium falciparum) | IC50 (J774) | selectivity ratio [1] |
| --- | --- | --- | --- |
| O=C1c2c(Br)c(Br)c(Br)c(Br)c2C(=O)N1CCNc1ccnc2cc(Cl)ccc12 | 0.4 µM | – | – |
| O=C1c2c(Cl)c(Cl)c(Cl)c(Cl)c2C(=O)N1CCNc1ccnc2cc(Cl)ccc12 | 0.21 µM | – | – |
| O=C1c2c(Cl)c(Cl)c(Cl)c(Cl)c2C(=O)N1CCCCNc1ccnc2cc(Cl)ccc12 | 0.27 µM | – | – |
| O=C1c2ccccc2C(=O)N1CCCCNc1ccnc2cc(Cl)ccc12 | 0.37 µM | – | – |
| O=C1c2ccc(F)cc2C(=O)N1CCNc1ccnc2cc(Cl)ccc12 | 4.56 µM | – | – |
| O=C1c2cccc(F)c2C(=O)N1CCCCNc1ccnc2cc(Cl)ccc12 | 0.64 µM | – | – |
| C[C@@H]1CC[C@H]2[C@@H](C)C(=O)O[C@@H]3O[C@@]4(C)CC[C@@H]1[C@]32OO4 [ARTEMISININ] | 0.007 µM | – | – |
| O=C1c2ccccc2C(=O)N1CCCCCCCCNc1ccnc2cc(Cl)ccc12 | 0.14 µM | – | – |
| O=C1c2ccccc2C(=O)N1CCCCCCNc1ccnc2cc(Cl)ccc12 | 0.11 µM | 14.3 µM | 130 |
| O=C1c2c(Br)c(Br)c(Br)c(Br)c2C(=O)N1CCCCCCNc1ccnc2cc(Cl)ccc12 | 0.1 µM | 29.1 µM | 291 |
| O=C1c2cccc([N+](=O)[O-])c2C(=O)N1CCCCCCNc1ccnc2cc(Cl)ccc12 | 0.15 µM | – | – |
| O=C1c2cccc(F)c2C(=O)N1CCCCCCNc1ccnc2cc(Cl)ccc12 | 0.24 µM | – | – |
| O=C1c2ccccc2C(=O)N1CCNc1ccnc2cc(Cl)ccc12 | 1.11 µM | – | – |
| O=C1c2c(Br)c(Br)c(Br)c(Br)c2C(=O)N1CCCCNc1ccnc2cc(Cl)ccc12 | 0.19 µM | – | – |
| O=C1c2cccc(F)c2C(=O)N1CCCNc1ccnc2cc(Cl)ccc12 | 3.96 µM | – | – |
| O=C1c2ccc(F)cc2C(=O)N1CCCCNc1ccnc2cc(Cl)ccc12 | 0.42 µM | – | – |
| O=C1c2ccc(F)cc2C(=O)N1CCCCCCCCNc1ccnc2cc(Cl)ccc12 | 0.17 µM | – | – |
| O=C1c2cccc([N+](=O)[O-])c2C(=O)N1CCNc1ccnc2cc(Cl)ccc12 | 7.55 µM | – | – |
| O=C1c2ccccc2C(=O)N1CCCNc1ccnc2cc(Cl)ccc12 | 1.51 µM | – | – |
| O=C1c2c(Br)c(Br)c(Br)c(Br)c2C(=O)N1CCCNc1ccnc2cc(Cl)ccc12 | 3.76 µM | – | – |
| O=C1c2ccc(F)cc2C(=O)N1CCCNc1ccnc2cc(Cl)ccc12 | 1.19 µM | – | – |
| O=C1c2c(Cl)c(Cl)c(Cl)c(Cl)c2C(=O)N1CCCNc1ccnc2cc(Cl)ccc12 | 0.57 µM | – | – |
| O=C1c2cccc(F)c2C(=O)N1CCNc1ccnc2cc(Cl)ccc12 | 4.73 µM | – | – |
| O=C1c2cccc(F)c2C(=O)N1CCCCCCCCNc1ccnc2cc(Cl)ccc12 | 0.12 µM | 28.2 µM | 235 |
| O=C1c2c(Cl)c(Cl)c(Cl)c(Cl)c2C(=O)N1CCCCCCNc1ccnc2cc(Cl)ccc12 | 0.46 µM | – | – |
| O=C1c2ccc(F)cc2C(=O)N1CCCCCCNc1ccnc2cc(Cl)ccc12 | 0.12 µM | 15.2 µM | 126 |
